# According to ChEMBL document CHEMBL3098034, “Synthesis and biological evaluation of α-hydroxyalkylphosphonates as new antimicrobial agents” (Bioorg Med Chem Lett, 2014):
# Active and inactive are the calls of the source. No cut-off for these calls is given here.
# Assays:
# Staphylococcus aureus [1] = assay: Antibacterial activity against Staphylococcus aureus ATCC 29213 at 10 ug by disc diffusion method; assay type: functional; details: for zone of inhibition at 10 µg/disc: read-out: IZ
# [2] = tested on: Acinetobacter haemolyticus; assay: Antibacterial activity against vancomycin-resistant Acinetobacter haemolyticus BW62 at 10 ug by disc diffusion method; assay type: functional; details: for zone of inhibition at 10 µg/disc: read-out: IZ
# Bacillus cereus [3] = assay: Antibacterial activity against Bacillus cereus ATCC 11778 at 10 ug by disc diffusion method; assay type: functional; details: for zone of inhibition at 10 µg/disc: read-out: IZ
# Pseudomonas aeruginosa [4] = assay: Antibacterial activity against multidrug-resistant Pseudomonas aeruginosa PAO1 at 10 ug by disc diffusion method; assay type: functional; details: for zone of inhibition at 10 µg/disc: read-out: IZ
# Escherichia coli [5] = assay: Antibacterial activity against multidrug-resistant Escherichia coli BW54 at 10 ug by disc diffusion method; assay type: functional; details: for zone of inhibition at 10 µg/disc: read-out: IZ
# [6] = tested on: Stenotrophomonas maltophilia; assay: Antibacterial activity against multidrug-resistant Stenotrophomonas maltophilia D457R at 10 ug by disc diffusion method; assay type: functional; details: for zone of inhibition at 10 µg/disc: read-out: IZ
# Escherichia coli [7] = assay: Antibacterial activity against ESBL-producing Escherichia coli BW55 at 10 ug by disc diffusion method; assay type: functional; details: for zone of inhibition at 10 µg/disc: read-out: IZ
# Bacillus cereus [8] = assay: Bactericidal activity against Bacillus cereus ATCC 11778 after 24 hrs by CFU counting assay; assay type: functional; details: ATCC 11778, 24 h
# In short: (§1)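 MBC (lowest concentration killing the pathogen) determined per CLSI specifications, with fosfomycin, ceftriaxone, ciprofloxacin and chloramphenicol run as reference drugs; S. aureus ATCC 29213 used as quality-control strain.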
# Pseudomonas aeruginosa [9] = assay: Bactericidal activity against multidrug-resistant Pseudomonas aeruginosa PAO1 after 24 hrs by CFU counting assay; assay type: functional; details: PAO1, 24 h; in short: as §1
# Escherichia coli [10] = assay: Bactericidal activity against ESBL-producing Escherichia coli BW55 after 24 hrs by CFU counting assay; assay type: functional; details: BW55, 24 h; in short: as §1
# Bacillus cereus [11] = assay: Antibacterial activity against Bacillus cereus ATCC 11778 after 24 hrs by broth microdilution method; assay type: functional; details: ATCC 11778, 24 h
# In short: (§2)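 MIC (lowest concentration preventing growth) determined per CLSI specifications, with fosfomycin, ceftriaxone, ciprofloxacin and chloramphenicol run as reference drugs; S. aureus ATCC 29213 used as quality-control strain.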
# Staphylococcus aureus [12] = assay: Bactericidal activity against Staphylococcus aureus ATCC 29213 after 24 hrs by CFU counting assay; assay type: functional; details: ATCC 29213, 24 h; in short: as §1
# Staphylococcus aureus [13] = assay: Antibacterial activity against Staphylococcus aureus ATCC 29213 after 24 hrs by broth microdilution method; assay type: functional; details: ATCC 29213, 24 h; in short: as §2
# Escherichia coli [14] = assay: Antibacterial activity against multidrug-resistant Escherichia coli BW54 after 24 hrs by broth microdilution method; assay type: functional; details: BW54, 24 h; in short: as §2
# Pseudomonas aeruginosa [15] = assay: Antibacterial activity against multidrug-resistant Pseudomonas aeruginosa PAO1 after 24 hrs by broth microdilution method; assay type: functional; details: PAO1, 24 h; in short: as §2
# [16] = tested on: Stenotrophomonas maltophilia; assay: Antibacterial activity against multidrug-resistant Stenotrophomonas maltophilia D457R after 24 hrs by broth microdilution method; assay type: functional; in short: as §2
# Escherichia coli [17] = assay: Antibacterial activity against ESBL-producing Escherichia coli BW55 after 24 hrs by broth microdilution method; assay type: functional; details: BW55, 24 h; in short: as §2
# Escherichia coli [18] = assay: Bactericidal activity against multidrug-resistant Escherichia coli BW54 after 24 hrs by CFU counting assay; assay type: functional; details: BW54, 24 h; in short: as §1
# Staphylococcus aureus [19] = assay: Bactericidal activity against methicillin-resistant Staphylococcus aureus BW61 after 24 hrs by CFU counting assay; assay type: functional; details: BW61, 24 h; in short: as §1
# [20] = tested on: Acinetobacter haemolyticus; assay: Bactericidal activity against vancomycin-resistant Acinetobacter haemolyticus BW62 after 24 hrs by CFU counting assay; assay type: functional; details: BW62, 24 h; in short: as §1
# [21] = tested on: Stenotrophomonas maltophilia; assay: Bactericidal activity against multidrug-resistant Stenotrophomonas maltophilia D457R after 24 hrs by CFU counting assay; assay type: functional; in short: as §1
# Staphylococcus aureus [22] = assay: Antibacterial activity against methicillin-resistant Staphylococcus aureus BW61 after 24 hrs by broth microdilution method; assay type: functional; details: BW61, 24 h; in short: as §2
# [23] = tested on: Acinetobacter haemolyticus; assay: Antibacterial activity against vancomycin-resistant Acinetobacter haemolyticus BW62 after 24 hrs by broth microdilution method; assay type: functional; details: BW62, 24 h; in short: as §2
# Human alphaherpesvirus 2 = assay: Antiviral activity against Herpes simplex virus 2 G; assay type: functional, organism-based; details: Human alphaherpesvirus 2, strain G
Structure (SMILES),Activity (Staphylococcus aureus [1]),Activity [2],Activity (Bacillus cereus [3]),Activity (Escherichia coli [5]),MBC (Bacillus cereus [8]) [µg/mL],MBC (Pseudomonas aeruginosa [9]) [µg/mL],MBC (Escherichia coli [10]) [µg/mL],MIC (Bacillus cereus [11]) [µg/mL],MBC (Staphylococcus aureus [12]) [µg/mL],MIC (Staphylococcus aureus [13]) [µg/mL],MIC (Escherichia coli [14]) [µg/mL],MIC (Pseudomonas aeruginosa [15]) [µg/mL],MIC [16] [µg/mL],MIC (Escherichia coli [17]) [µg/mL],MBC (Escherichia coli [18]) [µg/mL],MBC (Staphylococcus aureus [19]) [µg/mL],MBC [20] [µg/mL],MBC [21] [µg/mL],MIC (Staphylococcus aureus [22]) [µg/mL],MIC [23] [µg/mL],also measured
CC1(C)COP(=O)([C@@](C)(O)CCl)OC1,inactive,inactive,inactive,inactive,,,,,,,,,,,,,,,,,Activity (Pseudomonas aeruginosa [4]): inactive; Activity [6]: inactive; Activity (Escherichia coli [7]): inactive
O=P(Oc1ccccc1)(Oc1ccccc1)[C@@]1(O)CCC[C@@H]1Cl (mixture of isomers),,inactive,inactive,inactive,256,256,256,128,≥ 256,256,128,256,128,128,256,≥ 256,256,256,256,128,zone of inhibition at 10 µg/disc (Staphylococcus aureus [1]): 8 mm; Activity (Pseudomonas aeruginosa [4]): inactive; Activity [6]: inactive; Activity (Escherichia coli [7]): inactive
Nc1ncnc2c1ncn2CCOCP(=O)(O)O [ADEFOVIR],,,,,,,,,,,,,,,,,,,,,IC50 (Human alphaherpesvirus 2): 77 µM
O=C(O)c1cn(C2CC2)c2cc(N3CCNCC3)c(F)cc2c1=O [CIPROFLOXACIN],,,,,4,4,1,4,4,4,,4,4,,4,4,4,256,4,4,
CC1(C)COP(=O)([C@@](O)(CCl)c2ccccc2)OC1,inactive,inactive,,inactive,,,,,,,,,,,,,,,,,zone of inhibition at 10 µg/disc (Bacillus cereus [3]): 7 mm; zone of inhibition at 10 µg/disc (Pseudomonas aeruginosa [4]): 6 mm; Activity [6]: inactive; Activity (Escherichia coli [7]): inactive
O=P(Oc1ccccc1)(Oc1ccccc1)[C@](O)(CCl)c1ccccc1,inactive,,,,32,64,64,64,64,64,64,64,64,64,64,64,64,64,64,64,zone of inhibition at 10 µg/disc [2]: 8 mm; zone of inhibition at 10 µg/disc (Bacillus cereus [3]): 7 mm; zone of inhibition at 10 µg/disc (Pseudomonas aeruginosa [4]): 7 mm; zone of inhibition at 10 µg/disc (Escherichia coli [5]): 9 mm; zone of inhibition at 10 µg/disc [6]: 7 mm; zone of inhibition at 10 µg/disc (Escherichia coli [7]): 10 mm
CC1(C)COP(=O)([C@@](O)(CCl)c2ccc(Cl)cc2)OC1,inactive,inactive,inactive,inactive,128,128,128,64,128,64,64,128,64,64,128,128,128,256,64,64,Activity (Pseudomonas aeruginosa [4]): inactive; Activity [6]: inactive; zone of inhibition at 10 µg/disc (Escherichia coli [7]): 7 mm
O=C(N[C@H](CO)[C@H](O)c1ccc([N+](=O)[O-])cc1)C(Cl)Cl [CHLORAMPHENICOL],,,,,64,≥ 256,128,0.5,64,8,128,≥ 256,128,8,≥ 256,128,≥ 256,≥ 256,16,128,
C[C@@H]1O[C@@H]1P(=O)(O)O [FOSFOMYCIN],,,,,32,64,128,32,64,8,32,64,256,32,32,32,128,256,64,128,
C[C@](O)(CCl)P(=O)(Oc1ccccc1)Oc1ccccc1,,,,,128,256,256,64,≥ 256,128,128,64,128,64,≥ 256,256,≥ 256,≥ 256,128,64,zone of inhibition at 10 µg/disc (Staphylococcus aureus [1]): 9 mm; zone of inhibition at 10 µg/disc [2]: 8 mm; zone of inhibition at 10 µg/disc (Bacillus cereus [3]): 12 mm; zone of inhibition at 10 µg/disc (Pseudomonas aeruginosa [4]): 7 mm; zone of inhibition at 10 µg/disc (Escherichia coli [5]): 8 mm; Activity [6]: inactive; zone of inhibition at 10 µg/disc (Escherichia coli [7]): 7 mm
CC1(C)COP(=O)([C@@]2(O)CCC[C@@H]2Cl)OC1,inactive,inactive,inactive,inactive,,,,,,,,,,,,,,,,,zone of inhibition at 10 µg/disc (Pseudomonas aeruginosa [4]): 6 mm; zone of inhibition at 10 µg/disc [6]: 6 mm; Activity (Escherichia coli [7]): inactive
CO/N=C(\C(=O)N[C@@H]1C(=O)N2C(C(=O)O)=C(CSc3nc(=O)c(O)nn3C)CS[C@H]12)c1csc(N)n1 [CEFTRIAXONE],,,,,64,128,64,32,4,4,≤ 0.5,128,64,32,0.5,4,4,128,4,4,
O=P(Oc1ccccc1)(Oc1ccccc1)[C@](O)(CCl)c1ccc(Cl)cc1,,,,,32,128,64,32,64,32,64,128,32,32,64,64,128,64,32,64,zone of inhibition at 10 µg/disc (Staphylococcus aureus [1]): 9 mm; zone of inhibition at 10 µg/disc [2]: 7 mm; zone of inhibition at 10 µg/disc (Bacillus cereus [3]): 9 mm; zone of inhibition at 10 µg/disc (Pseudomonas aeruginosa [4]): 10 mm; zone of inhibition at 10 µg/disc (Escherichia coli [5]): 9 mm; zone of inhibition at 10 µg/disc [6]: 11 mm; zone of inhibition at 10 µg/disc (Escherichia coli [7]): 10 mm
O=P(Oc1ccccc1)(Oc1ccccc1)[C@@]1(O)c2ccccc2C[C@@H]1Cl (mixture of isomers),,inactive,inactive,inactive,256,256,256,128,256,256,128,128,128,128,256,256,256,256,256,128,zone of inhibition at 10 µg/disc (Staphylococcus aureus [1]): 5 mm; zone of inhibition at 10 µg/disc (Pseudomonas aeruginosa [4]): 9 mm; Activity [6]: inactive; zone of inhibition at 10 µg/disc (Escherichia coli [7]): 8 mm
C[C@H](Cl)[C@](O)(c1ccccc1)P1(=O)OCC(C)(C)CO1,inactive,inactive,inactive,inactive,,,,,,,,,,,,,,,,,Activity (Pseudomonas aeruginosa [4]): inactive; zone of inhibition at 10 µg/disc [6]: 7 mm; Activity (Escherichia coli [7]): inactive
